Assay results as given in ChEMBL document CHEMBL4346698, “Discovery and optimization of thienopyridine derivatives as novel urea transporter inhibitors” (Eur J Med Chem, 2019).
Active and inactive are the calls of the source. No cut-off for these calls is given here.

Legend:
Urea transporter 1 [1] = target: T1, Urea transporter 1 (Rattus norvegicus, UniProt P97689); assay: Inhibition of urea transporter B in Sprague-Dawley rat erythrocytes incubated for 6 mins by spectrophotometric analysis based erythrocyte lysis assay; type: cell-based
T1 sequence (P97689 whole entry): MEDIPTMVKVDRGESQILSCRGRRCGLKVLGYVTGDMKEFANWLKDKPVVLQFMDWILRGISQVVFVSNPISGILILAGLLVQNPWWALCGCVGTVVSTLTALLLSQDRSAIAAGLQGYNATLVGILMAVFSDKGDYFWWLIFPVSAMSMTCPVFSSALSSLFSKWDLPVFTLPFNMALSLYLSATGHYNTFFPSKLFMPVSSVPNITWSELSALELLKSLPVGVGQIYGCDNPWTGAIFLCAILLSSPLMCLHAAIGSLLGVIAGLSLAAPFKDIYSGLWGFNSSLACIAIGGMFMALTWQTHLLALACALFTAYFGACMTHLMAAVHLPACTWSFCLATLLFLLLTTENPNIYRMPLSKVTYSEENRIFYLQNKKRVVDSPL
Summary of the method: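 Blood came from 8-week-old male SD rats. Erythrocytes were held at 2% hematocrit in hyperosmolar PBS with 1.25 M urea and 5 mM glucose for 2 h at ambient temperature. Compound in DMSO was added for 6 min, then the cells were diluted 1:10 into isotonic PBS. Lysis was read as A710 within 5 min and normalised to same-plate no-lysis (isotonic PBS) and full-lysis (water) controls.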

Urea transporter 1 [2] = target: T2, Urea transporter 1 (Homo sapiens, UniProt Q13336); assay: Inhibition of urea transporter B in human erythrocytes incubated for 6 mins by spectrophotometric analysis based erythrocyte lysis assay; type: cell-based
T2 sequence (Q13336 whole entry): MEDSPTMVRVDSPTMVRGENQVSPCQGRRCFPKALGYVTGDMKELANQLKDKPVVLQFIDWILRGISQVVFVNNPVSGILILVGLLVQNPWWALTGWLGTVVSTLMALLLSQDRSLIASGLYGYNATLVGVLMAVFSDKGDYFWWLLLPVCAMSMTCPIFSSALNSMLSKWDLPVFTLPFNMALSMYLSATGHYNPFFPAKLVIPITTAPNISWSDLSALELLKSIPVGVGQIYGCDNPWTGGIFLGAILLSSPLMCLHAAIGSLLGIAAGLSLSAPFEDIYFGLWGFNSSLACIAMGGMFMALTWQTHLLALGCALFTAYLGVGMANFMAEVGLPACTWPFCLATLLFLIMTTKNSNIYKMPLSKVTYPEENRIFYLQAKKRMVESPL

Rattus norvegicus = assay: Diuretic activity in Sprague-Dawley rat assessed as increase in urine output at 100 mg/kg, sc measured after 10 hrs; type: functional, organism-based
Summary of the method: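 SD rats housed in metabolic cages received a subcutaneous injection of 100 mg/kg in 40% 2-hydroxypropyl-β-cyclodextrin, with the vehicle alone as control. Urine output was collected for 10 h after dosing. n=5, mean + SD.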

SMILES | IC50 (Urea transporter 1 [1]) [µM] | IC50 (Urea transporter 1 [2]) [µM] | Activity (Rattus norvegicus)
COC(=O)c1sc2nc3ccc(Br)cc3cc2c1N | 0.27 |  | 
COc1ccc2nc3sc(S(=O)(=O)N(C)C)c(N)c3cc2c1 | > 10 |  | 
COC(=O)c1sc2nc(C)c(Br)cc2c1N | 8.47 |  | 
COC(=O)c1sc2nc(-c3ccccc3)ccc2c1N | 3.36 |  | 
COC(=O)c1sc2nc(C)c(OC)cc2c1N | 5.46 |  | 
COC(=O)c1sc2nc(C)cc(C(F)(F)F)c2c1N | 6.12 |  | 
COC(=O)c1sc2nc(C)c(N(C)C)cc2c1N | 3.75 |  | 
COC(=O)c1sc2nc(C)c(C(C)=O)cc2c1N | 0.91 |  | 
CC(=O)c1sc2nc3ccc(C)cc3cc2c1N | 3.51 | 1.72 | 
COC(=O)c1sc2nc(C)cc(C)c2c1N | 2.54 |  | 
CCOC(=O)c1cnc2sc(C(=O)OC)c(N)c2c1 | > 10 |  | 
COC(=O)c1sc2nc(C)c(N)cc2c1N | 0.54 |  | Active
COC(=O)c1sc2nc(C)c(C(=O)N3CCOCC3)cc2c1N | > 10 |  | 
COC(=O)c1sc2nc(C(=O)N3CCOCC3)ccc2c1N | > 10 |  | 
COC(=O)c1sc2nc3c(C)cc(C)cc3cc2c1N | 0.61 |  | 
CCNC(=O)c1cc2c(N)c(C(=O)OC)sc2nc1C | > 10 |  | 
COC(=O)c1sc2nc(C)c([N+](=O)[O-])cc2c1N | > 10 |  | 
CNC(=O)c1cc2c(N)c(C(=O)OC)sc2nc1C | > 10 |  | 
COC(=O)c1sc2nc(C)c(-c3ccccc3)cc2c1N | 3.29 |  | 
COC(=O)c1sc2nc(C)c(F)cc2c1N | > 10 |  | 
COC(=O)c1sc2nc(C)c(NS(C)(=O)=O)cc2c1N | 6.42 |  | 
COC(=O)c1sc2nc(C)ccc2c1N | 1.3 |  | 
COC(=O)c1sc2nc3ccccc3cc2c1N | 0.22 |  | 
COC(=O)c1sc2nc(C)c(NC(C)=O)cc2c1N | 3.47 |  | 
CCc1cc2c(N)c(C(=O)OC)sc2nc1C | 0.71 |  | 

Now from value to molecule, other results behind:

IC50 (Urea transporter 1 [1]) [µM] | IC50 (Urea transporter 1 [2]) [µM] | SMILES | Activity (Rattus norvegicus)
1.63 |  | COc1ccc2nc3sc(C(C)=O)c(N)c3cc2c1 | 
> 10 |  | CCOC(=O)c1sc2nc3ccc(OC)cc3cc2c1N | 
> 10 |  | CNC(=O)c1sc2nc3ccc(OC)cc3cc2c1N | 
> 10 |  | COc1ccc2nc3sc(C(=O)O)c(N)c3cc2c1 | 
> 10 |  | COC(=O)CC(=O)c1sc2nc3ccc(OC)cc3cc2c1N | 
> 10 |  | COc1ccc2nc3sc(C(N)=O)c(N)c3cc2c1 | 
> 10 |  | COc1ccc2nc3sc(C(=O)N4CCOCC4)c(N)c3cc2c1 | 
> 10 |  | COC(=O)CNC(=O)c1sc2nc3ccc(OC)cc3cc2c1N | 
0.23 |  | COC(=O)c1sc2nc3ccc(C)cc3cc2c1N | 
0.22 |  | COC(=O)c1sc2nc3ccc(OC)cc3cc2c1N | 
0.16 |  | COC(=O)c1sc2nc3ccc(F)cc3cc2c1N | 
